Myeloid diff 2 – compounds promoting myeloid differentiation | ER-HoxA9 myeloid progenitors, lysozyme-GFP differentiation, flow cytometry | 360,000 compounds, 1% hits | calls only at 10 µM | AID 624256;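 active = normalized GFP-positive differentiation at or above the plate's own cutoff, the solvent-only control mean plus 3 SD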;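 also: cells exposed to compound for four days before flow analysis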
MC4R antag cAMP – antagonists of human melanocortin 4 receptor (MC4R) | P32245 | MC4R-expressing cells, MTII-stimulated cAMP, LANCE TR-FRET | inhibition, % at 6.5 µM | 360,000 compounds, 0.48% hits;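 active = inhibition above its plate's cutoff, the mean of tested wells on that plate plus 3 SD, cut at about 29% in these data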;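 also: 0% = Melanotan II alone and 100% = Melanotan II plus saturating MCL0020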
Target sequence (P32245 whole entry, looked up): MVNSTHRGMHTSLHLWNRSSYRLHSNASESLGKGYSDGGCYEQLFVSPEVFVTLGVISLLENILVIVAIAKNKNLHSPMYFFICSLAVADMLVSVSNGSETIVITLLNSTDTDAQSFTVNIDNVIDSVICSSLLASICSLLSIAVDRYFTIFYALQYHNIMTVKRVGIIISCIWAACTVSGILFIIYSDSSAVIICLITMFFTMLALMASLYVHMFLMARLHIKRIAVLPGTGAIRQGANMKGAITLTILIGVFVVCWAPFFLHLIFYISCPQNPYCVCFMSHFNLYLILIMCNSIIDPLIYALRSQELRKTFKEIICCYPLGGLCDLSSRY
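Material: U2OS-MC4R stable cell line | Reagent: Melanotan II challenge after compound preincubation | Doses: One concentration, 6.5 µM nominal | Incubation: 30-min compound preincubation, 1-h Melanotan II challenge, 1-h detection, room temperature | Signal: TR-FRET cAMP assay | Replicates: One well per compound, no replicates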
Granule exo inh – lytic granule exocytosis inhibition. TALL-104 LAMP-1 surface exposure, flow cytometry; cells stimulated with thapsigargin and PMA. inhibition, % at 10 µM. 360,000 compounds, 0.66% hits;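 active = inhibition above about 55%, limit read from the data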
EBI2 antag – EBI2 (human) antagonism; inhibition, % at 5 µM; 360,000 compounds, 0.81% hits; EBI2 beta-arrestin recruitment, luminescence, 7a,25-OHC stimulated; in the data active = inhibition above about 38%;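 also: enzyme fragment complementation signal reports receptor beta-arrestin coupling in cells; 0% = agonist plus DMSO wells and 100% = wells without agonist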
MC4R ag barr – human MC4R agonism via beta-arrestin. P32245. U2OS MC4R beta-arrestin complementation, luminescence; percent of melanotan II response, DMSO zero. activation, % at 8.9 µM. 360,000 compounds, 0.98% hits;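 active = activation above a per-plate cutoff, the mean activation of sample wells on that plate plus 3 SD, cut at about 8% in these data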
The depositor's hits bear a star; i = inactive; ? = inconclusive; . = not tested or not shown; + = active, no number. A selection: hits, their analogues and other compounds. The true share with any hit is near 3.7%.

SMILES | Myeloid diff 2 | MC4R antag cAMP | Granule exo inh | EBI2 antag | MC4R ag barr
C1=C(c2c[nH]c3ccccc23)CCN(Cc2ccccc2)C1 | ? | 10.3 | -0.3 | -3.7 | 0.9
C[n+]1ccc(-c2ccccc2)c2ccccc21 | + | -3.8 | 3.4 | -6.2 | -0.8
C=CCn1c(=O)c(C=Nc2cccc([N+](=O)[O-])c2)c(O)n(CCCC)c1=O | + | -1.0 | -4.6 | 12.4 | 0.3
CC(C)CC(=O)NC(Oc1ccc(Cl)cc1)C(Cl)(Cl)Cl (stereo not given) | i | 11.8 | -2.7 | 29.0 | 8.5*
Cc1ccsc1C(=O)C1CCCN(Cc2c(C)nn(C(C)C)c2C)C1 (stereo not given) | i | 20.1 | 14.3 | 2.9 | -0.4
O=c1cccc2n1CC1CNCC2C1 (stereo not given) | i | 10.3 | 3.9 | -2.8 | -0.5
CC(C)COC(=O)c1ccccc1C(=O)OCC(C)C | i | 0.5 | -6.2 | 5.3 | 0.3
N#C/C(=C\c1ccc(O)cc1)C(=O)O (tested in a mixture with another compound) | + | 1.3 | -2.7 | 0.1 | -1.6
CCOc1ccc(-c2cc(C)[n+](CCc3ccc(OC)c(OC)c3)c(-c3ccc(OCC)cc3)c2)cc1 | i | 6.1 | 57.0* | 10.1 | -0.2
CC1CN2c3ccc([N+](=O)[O-])cc3CC3(C(=O)N(C)C(=O)N(C)C3=O)C2C(C)O1 (stereo not given) | i | 6.1 | 0.7 | -24.1 | -0.2
CN1CC=C(c2c[nH]c3ccccc23)CC1 | + | 8.7 | 2.7 | -2.8 | -0.8
CC(C)CCn1c(N)c(C(=O)OCC2CCCO2)c2nc3ccccc3nc21 (stereo not given) | + | -7.6 | -1.6 | 7.3 | -0.6
O=C1NC(=O)C2(C(=O)N1)C(c1ccc(F)cc1)NC(=S)NC2c1ccc(F)cc1 (stereo not given) | i | -0.7 | 0.0 | 0.5 | -0.1
CCOC(=O)c1[nH]c2ccc(OC)cc2c1C(SCC(=O)O)c1ccc(C(F)(F)F)cc1 (stereo not given) | i | 17.3 | 3.4 | -3.8 | 2.7
CCCCn1c(=O)c(C(=O)Nc2cnccn2)c(O)c2ccccc21 | + | -1.1 | 1.2 | 12.6 | -0.8
CN(C)c1ccc(NC(=O)CN2C(=O)CN=C(c3ccccc3)c3ccccc32)cc1 | + | 5.1 | 1.4 | -6.4 | 1.0
CCCCn1c(N)c(C(=O)OCC2CCCO2)c2nc3ccccc3nc21 (stereo not given) | i | -26.1 | -1.8 | 2.4 | -2.6
CC(=O)OC[C@]12CCC(C)=C[C@H]1O[C@@H]1[C@H](O)[C@@H](OC(C)=O)[C@@]2(C)[C@]12CO2 | + | 3.6 | -3.7 | 14.2 | 2.7
CC(C)OCCCNC(=O)c1c(N)n(CC2CCCO2)c2nc3ccccc3nc12 (stereo not given) | + | 5.6 | 1.5 | 16.6 | 6.6
CN(C)c1ccc(C(=O)N/N=C/C23CC[C@@H](O)CC2(O)CC[C@@H]2[C@@H]3CCC3(C)C(C4=CC(=O)OC4)CCC23O)cc1 (stereo not given in full) | i | -7.0 | 3.7 | -15.8 | 13.8*
CC(C)[C@H]1C(=O)N2CCC[C@H]2[C@]2(O)O[C@](NC(=O)[C@@H]3C=C4c5cccc6[nH]cc(c56)C[C@H]4N(C)C3)(C(C)C)C(=O)N12 | + | -2.5 | 0.3 | 5.3 | -0.8
O=C(/C=C/c1ccc2c(c1)OCO2)c1c(O)n(CCc2ccccc2)c(=O)[nH]c1=O | i | 3.5 | 0.3 | -0.7 | 1.5
CC(=NCc1ccc2c(c1)OCO2)c1c(O)n(-c2ccccc2)c(=O)[nH]c1=O | i | 2.9 | 9.1 | 10.0 | 0.3
COC(/C(C)=C/C=C/C(C)=C/c1coc(C)n1)C(C)C1CC(O)C2(C)OC2C=CC(C)C2CC(CC(=O)O2)CC2OC2C(=O)O1 (stereo not given) | . | -23.3 | -3.4 | -3.3 | 0.6
O=[N+]([O-])/C=C/c1c(Cl)cccc1Cl | + | 26.2 | 31.6 | -24.1 | -3.1
N#Cc1ccc(NC(=O)CN2CCN(C(=O)c3cccs3)CC2)cc1Cl | i | 16.9 | -10.0 | -7.7 | -1.2

High-throughput results from PubChem.
